Measurements taken from ChEMBL document CHEMBL1125485, “Inhibitors of blood platelet cAMP phosphodiesterase. 2. Structure-activity relationships associated with 1,3-dihydro-2H-imidazo[4,5-b]quinolin-2-ones substituted with functionalized side chains” (J Med Chem, 1992).

Columns and labels:
Canis familiaris [1] = experiment: Inhibition of coronary artery occlusion (mean area under flow time curve) in anesthetized dog at 0.01 mg/kg; format: functional; conditions: Canis lupus familiaris
Outline: (§1)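 Modified Folts-type coronary stenosis-occlusion model of large-vessel thrombosis; read-out mean area under flow-time curve (% seconds) compared with vehicle-treated animals, as percent inhibition of thrombus formation. Five animals.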

Canis familiaris [2] = experiment: Inhibition of coronary artery occlusion (mean area under flow time curve) in anesthetized dog at 0.03 mg/kg; format: functional; conditions: Canis lupus familiaris; outline: as §1
Canis familiaris [3] = experiment: Inhibition of coronary artery occlusion (mean area under flow time curve) in anesthetized dog at 0.1 mg/kg; format: functional; conditions: Canis lupus familiaris; outline: as §1
[4] = biological target: cGMP-dependent 3',5'-cyclic phosphodiesterase (Homo sapiens, UniProt O00408); experiment: Inhibition of human platelet PDE by inhibiting cyclic Guanosine monophosphate (cGMP) hydrolysis
Oryctolagus cuniculus [5] = experiment: Inhibition of thrombus formation (mean thrombus area) in conscious rabbits at 0.3 mg/kg; format: functional; conditions: values are per cent of control
Outline: (§2)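 Conscious rabbit ear biolaser model: ruby laser induces microvascular thrombi. Predose mean thrombus area from 10 vessels, then compound given orally as suspension in H2O/Tween 20 and 10 trials repeated 2 h later in the same rabbit; percent inhibition versus predose. At least three rabbits.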

Oryctolagus cuniculus [6] = experiment: Inhibition of thrombus formation (mean thrombus area) in conscious rabbits at 1.0 mg/kg; format: functional; conditions: values are per cent of control; outline: as §2
Oryctolagus cuniculus [7] = experiment: Inhibition of thrombus formation (mean thrombus area) in conscious rabbits at 3.0 mg/kg; format: functional; conditions: values are per cent of control; outline: as §2
Phosphodiesterase 3 [8] = biological target: T1, Phosphodiesterase 3 (Homo sapiens, UniProt Q14432+Q13370); experiment: Inhibition of human platelet PDE by inhibiting cyclic Adenosine monophosphate (cAMP) hydrolysis
Oryctolagus cuniculus [9] = species: Oryctolagus cuniculus; experiment: Inhibition of platelet aggregation using collagen as activating agent in rabbit platelet rich plasma (PRP); format: functional
Outline: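 Rabbit platelet-rich plasma, aggregation triggered by ADP or collagen after 3 min preincubation of PRP with drug. Single or duplicate determinations, reference agent included.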

Rattus norvegicus [10] = species: Rattus norvegicus; experiment: Oral efficacy in rats using the ex vivo aggregatory protocol; format: functional
Outline: (§3)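 Rats given compound orally, then ADP-induced platelet aggregation measured ex vivo.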

Rattus norvegicus [11] = experiment: Percent inhibition of oral efficacy in rats using the ex vivo aggregatory protocol at 10 mg/kg; format: functional; outline: as §3
Mustela putorius furo [12] = experiment: Change in heart rate (HR)in anesthetized ferrets by intraduodenal dose at 0.3 mg/kg; format: functional; conditions: dose 3 mg/kg, in the assay text read “3 mg/kg” for “0.3 mg/kg”
Outline: (§4)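 Anesthetized ferrets dosed intraduodenally; heart rate, mean arterial blood pressure and right ventricular contractile force monitored as dose-dependent changes, reported as maximum change (%). Averages from at least three separate experiments.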

Mustela putorius furo [13] = experiment: Change in mean arterial blood pressure (MABP) in anesthetized ferrets by intraduodenal dose at 0.3 mg/kg; format: functional, Artery; conditions: dose 3 mg/kg, in the assay text read “3 mg/kg” for “0.3 mg/kg”; outline: as §4
Mustela putorius furo [14] = experiment: Change in mean arterial blood pressure (MABP) in anesthetized ferrets by intraduodenal dose at 3 mg/kg; format: functional, Artery; conditions: dose 10 mg/kg, in the assay text read “10 mg/kg” for “3 mg/kg”; outline: as §4
Mustela putorius furo [15] = experiment: Change in right ventricular contractile force (RCVF) in anesthetized ferrets by intraduodenal dose at 0.3 mg/kg; format: functional; conditions: Heart right ventricle, dose 3 mg/kg, in the assay text read “3 mg/kg” for “0.3 mg/kg”; outline: as §4
Mustela putorius furo [16] = experiment: Change in heart rate (HR)in anesthetized ferrets by intraduodenal dose at 10 mg/kg
Mustela putorius furo [17] = experiment: Change in right ventricular contractile force (RCVF) in anesthetized ferrets by intraduodenal dose at 10 mg/kg; conditions: Heart right ventricle
[18] = Inhibition of human platelet c-AMP phosphodiesterase hydrolysis of cAMP
Oryctolagus cuniculus [19] = species: Oryctolagus cuniculus; experiment: Inhibition of ADP-induced platelet aggregation in rabbit platelet rich plasma (PRP); format: functional
Outline: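 Rabbit platelet-rich plasma, aggregation triggered by ADP or collagen after 3 min preincubation of PRP with drug. […] Single or duplicate determinations, reference agent included.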

Phosphodiesterase 3 [20] = biological target: T1, Phosphodiesterase 3; experiment: Inhibition of human platelet PDE cAMP hydrolysis
Canis familiaris [21] = experiment: Inhibition of coronary artery occlusion (mean area under flow time curve) in anesthetized dog at 0.3 mg/kg; format: functional; conditions: Canis lupus familiaris; outline: as §1
Oryctolagus cuniculus [22] = experiment: Inhibition of thrombus formation (mean thrombus area) in conscious rabbits at 10.0 mg/kg; format: functional; conditions: values are per cent of control; outline: as §2

Chain of cGMP-dependent 3',5'-cyclic phosphodiesterase (O00408 whole entry): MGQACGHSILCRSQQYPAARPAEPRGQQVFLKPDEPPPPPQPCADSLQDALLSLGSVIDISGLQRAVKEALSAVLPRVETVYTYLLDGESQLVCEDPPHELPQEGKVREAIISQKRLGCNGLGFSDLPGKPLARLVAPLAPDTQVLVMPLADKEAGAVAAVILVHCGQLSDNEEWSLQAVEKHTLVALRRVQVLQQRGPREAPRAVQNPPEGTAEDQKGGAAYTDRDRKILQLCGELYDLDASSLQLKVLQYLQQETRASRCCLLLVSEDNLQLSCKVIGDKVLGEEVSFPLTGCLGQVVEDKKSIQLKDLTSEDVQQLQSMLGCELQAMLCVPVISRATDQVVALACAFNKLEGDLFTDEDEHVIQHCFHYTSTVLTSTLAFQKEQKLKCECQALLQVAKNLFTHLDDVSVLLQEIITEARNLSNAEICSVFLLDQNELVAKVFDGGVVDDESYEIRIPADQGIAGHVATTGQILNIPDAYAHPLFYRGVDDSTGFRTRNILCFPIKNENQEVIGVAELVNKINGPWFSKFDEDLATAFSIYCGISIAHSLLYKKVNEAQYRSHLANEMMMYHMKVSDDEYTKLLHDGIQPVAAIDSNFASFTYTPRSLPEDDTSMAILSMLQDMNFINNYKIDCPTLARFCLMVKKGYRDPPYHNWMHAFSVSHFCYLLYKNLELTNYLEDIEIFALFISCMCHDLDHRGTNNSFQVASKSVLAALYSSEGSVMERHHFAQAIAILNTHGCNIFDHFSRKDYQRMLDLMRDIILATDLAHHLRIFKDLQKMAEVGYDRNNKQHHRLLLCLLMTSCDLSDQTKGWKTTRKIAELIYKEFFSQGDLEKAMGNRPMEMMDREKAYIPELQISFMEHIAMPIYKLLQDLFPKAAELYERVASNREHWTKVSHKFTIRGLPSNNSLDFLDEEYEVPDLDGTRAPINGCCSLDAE

Structure (SMILES): O=C(O)CCCOc1ccc2[nH]c3nc(O)nc-3cc2c1
- inhibition in vivo at 0.01 mg/kg (Canis familiaris [1]): 89%
- inhibition in vivo at 0.03 mg/kg (Canis familiaris [2]): 115%
- inhibition in vivo at 0.1 mg/kg (Canis familiaris [3]): 111%
- IC50 [4]: 30 µM
- response, % of control at 0.3 mg/kg (Oryctolagus cuniculus [5]): 144%
- response, % of control at 1 mg/kg (Oryctolagus cuniculus [6]): 70%
- response, % of control at 3 mg/kg (Oryctolagus cuniculus [7]): 65%

Structure (SMILES): Cn1c(O)nc2cc3cc(OCCCC(=O)O)ccc3nc21
- IC50 (Phosphodiesterase 3 [8]): 1 µM
- EC50 (Oryctolagus cuniculus [9]): 100 nM
- ED50 (Rattus norvegicus [10]): < 10 mg/kg
- inhibition in vivo at 10 mg/kg (Rattus norvegicus [11]): 59%

Structure (SMILES): OCCCCCc1ccc2[nH]c3nc(O)nc-3cc2c1
- IC50 (Phosphodiesterase 3 [8]): 0.1 µM
- EC50 (Oryctolagus cuniculus [9]): 220 nM
- ED50 (Rattus norvegicus [10]): > 10 mg/kg
- inhibition in vivo at 10 mg/kg (Rattus norvegicus [11]): 26%

Structure (SMILES): CN(C(=O)CCCOc1ccc2nc3c(cc2c1)nc(O)n3C)C1CCCCC1
- IC50 (Phosphodiesterase 3 [8]): 0.1 µM
- EC50 (Oryctolagus cuniculus [9]): 130 nM
- ED50 (Rattus norvegicus [10]): < 10 mg/kg
- inhibition in vivo at 10 mg/kg (Rattus norvegicus [11]): 68%

Structure (SMILES): COC(=O)CCCOc1ccc2nc3[nH]c(=O)[nH]c3cc2c1
- inhibition in vivo at 0.01 mg/kg (Canis familiaris [1]): 78%
- inhibition in vivo at 0.03 mg/kg (Canis familiaris [2]): 109%
- inhibition in vivo at 0.1 mg/kg (Canis familiaris [3]): 120%
- IC50 (Phosphodiesterase 3 [8]): 0.4 µM
- IC50 [4]: > 100 µM
- EC50 (Oryctolagus cuniculus [9]): 20 nM
- response, % of control at 0.3 mg/kg (Oryctolagus cuniculus [5]): 145%
- response, % of control at 1 mg/kg (Oryctolagus cuniculus [6]): 74%
- response, % of control at 3 mg/kg (Oryctolagus cuniculus [7]): 78%

Structure (SMILES): O=c1[nH]c2cc3cc(OCCCCS(=O)(=O)c4ccccc4)ccc3nc2[nH]1
- inhibition in vivo at 0.03 mg/kg (Canis familiaris [2]): 115%
- HR (Mustela putorius furo [12]): 13%
- MABP (Mustela putorius furo [13]): -9%
- MABP (Mustela putorius furo [14]): -11%
- RVCF (Mustela putorius furo [15]): 16%
- IC50 (Phosphodiesterase 3 [8]): 0.001 µM
- IC50 [4]: > 100 µM
- response, % of control at 0.3 mg/kg (Oryctolagus cuniculus [5]): 137%
- response, % of control at 1 mg/kg (Oryctolagus cuniculus [6]): 74%
- response, % of control at 3 mg/kg (Oryctolagus cuniculus [7]): 62%
- HR (Mustela putorius furo [16]): 31%
- RVCF (Mustela putorius furo [17]): 39%

Structure (SMILES): O=C(O)COc1ccc2[nH]c3nc(O)nc-3cc2c1
- IC50 (Phosphodiesterase 3 [8]): 0.07 µM
- IC50 [4]: 50 µM
- EC50 (Oryctolagus cuniculus [9]): 760 nM
- ED50 (Rattus norvegicus [10]): < 10 mg/kg
- inhibition in vivo at 10 mg/kg (Rattus norvegicus [11]): 61%

Structure (SMILES): COC(=O)/C=C/C=C/c1ccc2[nH]c3nc(O)nc-3cc2c1
- EC50 (Oryctolagus cuniculus [9]): 670 nM
- ED50 (Rattus norvegicus [10]): 10 mg/kg
- IC50 [18]: 90 nM

Structure (SMILES): CCOC(=O)/C=C/c1ccc2[nH]c3nc(O)nc-3cc2c1
- EC50 (Oryctolagus cuniculus [9]): 280 nM
- IC50 [18]: 1000 nM

Structure (SMILES): CN(C(=O)CCCCOc1ccc2nc3nc(O)n(C)c3cc2c1)C1CCCCCC1
- IC50 (Phosphodiesterase 3 [8]): 0.6 µM
- IC50 [4]: 10 µM
- ED50 (Rattus norvegicus [10]): > 10 mg/kg
- inhibition in vivo at 10 mg/kg (Rattus norvegicus [11]): 43%

Structure (SMILES): CNC(=O)CCCOc1ccc2[nH]c3nc(O)nc-3cc2c1
- IC50 (Phosphodiesterase 3 [8]): 0.007 µM
- EC50 (Oryctolagus cuniculus [9]): 830 nM
- ED50 (Rattus norvegicus [10]): < 10 mg/kg
- inhibition in vivo at 10 mg/kg (Rattus norvegicus [11]): 57%

Structure (SMILES): O=C(CCCOc1ccc2[nH]c3nc(O)nc-3cc2c1)N1CCCCC1
- IC50 (Phosphodiesterase 3 [8]): 0.02 µM
- IC50 [4]: > 100 µM
- ED50 (Rattus norvegicus [10]): < 10 mg/kg
- inhibition in vivo at 10 mg/kg (Rattus norvegicus [11]): 57%

Structure (SMILES): CC(C)OC(=O)CCCOc1ccc2[nH]c3nc(O)nc-3cc2c1
- IC50 (Phosphodiesterase 3 [8]): 0.3 µM
- EC50 (Oryctolagus cuniculus [9]): 21 nM
- ED50 (Rattus norvegicus [10]): > 10 mg/kg
- inhibition in vivo at 10 mg/kg (Rattus norvegicus [11]): 24%

Structure (SMILES): CN(C)C(=O)CCCOc1ccc2[nH]c3nc(O)nc-3cc2c1
- IC50 (Phosphodiesterase 3 [8]): 0.04 µM
- EC50 (Oryctolagus cuniculus [9]): 950 nM
- ED50 (Rattus norvegicus [10]): > 10 mg/kg
- EC50 (Oryctolagus cuniculus [19]): 4.77 µM

Structure (SMILES): Cn1c(O)nc2nc3ccc(OCCCC(=O)NC4CCCCC4)cc3cc21
- IC50 (Phosphodiesterase 3 [20]): 0.7 µM
- IC50 [4]: > 100 µM
- EC50 (Oryctolagus cuniculus [9]): 20 nM

Structure (SMILES): CN(C(=O)CCCOc1ccc2nc3[nH]c(=O)[nH]c3cc2c1)C1CCCCC1
- inhibition in vivo at 0.3 mg/kg (Canis familiaris [21]): > 120%
- inhibition in vivo at 0.03 mg/kg (Canis familiaris [2]): 115%
- IC50 (Phosphodiesterase 3 [8]): 0.002 µM
- IC50 [4]: 6 µM
- EC50 (Oryctolagus cuniculus [9]): 2 nM
- response, % of control at 0.3 mg/kg (Oryctolagus cuniculus [5]): 97%
- response, % of control at 1 mg/kg (Oryctolagus cuniculus [6]): 65%
- ED50 (Rattus norvegicus [10]): 2.9 mg/kg

Structure (SMILES): OCCCCOc1ccc2[nH]c3nc(O)nc-3cc2c1
- IC50 (Phosphodiesterase 3 [8]): 0.006 µM
- IC50 [4]: 20 µM
- EC50 (Oryctolagus cuniculus [9]): 33 nM
- ED50 (Rattus norvegicus [10]): > 10 mg/kg
- inhibition in vivo at 10 mg/kg (Rattus norvegicus [11]): 47%

Structure (SMILES): O=C1CN2Cc3c(ccc(Cl)c3Cl)N=C2N1 [ANAGRELIDE]
- inhibition in vivo at 0.3 mg/kg (Canis familiaris [21]): 117%
- inhibition in vivo at 0.03 mg/kg (Canis familiaris [2]): 72%
- inhibition in vivo at 0.1 mg/kg (Canis familiaris [3]): 106%
- response, % of control at 1 mg/kg (Oryctolagus cuniculus [6]): 98%
- response, % of control at 10 mg/kg (Oryctolagus cuniculus [22]): 49%
- response, % of control at 3 mg/kg (Oryctolagus cuniculus [7]): 68%
